# Measured values as given in ChEMBL document CHEMBL4007505 (J Med Chem, 2017).
# Active and inactive are the calls of the source. The rule behind the calls is not given here.
# What was measured:
# [1] = molecular target: T1, Sodium-dependent dopamine transporter (Homo sapiens, UniProt Q01959); test: Enhancing of [3H]WIN35,428 binding to recombinant human DAT expressed in HEK293 cell membranes at 10 uM pre-incubated for 10 mins before radioligand addition and measured 90 mins after radioligand addition by micro beta scintillation counting analysis relative to control
# T1 sequence (Q01959 whole entry): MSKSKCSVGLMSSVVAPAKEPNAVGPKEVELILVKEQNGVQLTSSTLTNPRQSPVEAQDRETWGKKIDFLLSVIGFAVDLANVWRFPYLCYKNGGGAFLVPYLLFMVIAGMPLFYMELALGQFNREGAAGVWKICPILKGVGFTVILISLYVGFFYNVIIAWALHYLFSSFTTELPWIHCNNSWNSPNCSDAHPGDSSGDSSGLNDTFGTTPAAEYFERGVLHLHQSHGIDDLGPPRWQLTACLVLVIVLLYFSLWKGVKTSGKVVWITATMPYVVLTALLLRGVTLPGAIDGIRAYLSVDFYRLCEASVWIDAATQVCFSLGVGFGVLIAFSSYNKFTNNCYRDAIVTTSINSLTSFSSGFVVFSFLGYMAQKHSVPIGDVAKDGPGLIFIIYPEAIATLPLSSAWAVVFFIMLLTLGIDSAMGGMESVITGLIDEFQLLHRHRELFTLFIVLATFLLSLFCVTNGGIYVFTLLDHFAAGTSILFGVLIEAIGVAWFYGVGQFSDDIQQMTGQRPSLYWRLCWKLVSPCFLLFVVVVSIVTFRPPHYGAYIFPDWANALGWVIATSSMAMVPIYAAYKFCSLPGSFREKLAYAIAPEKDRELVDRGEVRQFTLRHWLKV
# [2] = molecular target: T1, Sodium-dependent dopamine transporter; test: Inhibition of [3H]WIN35,428 binding to recombinant human DAT expressed in HEK293 cell membranes at 10 uM pre-incubated for 10 mins before radioligand addition and measured 90 mins after radioligand addition by micro beta scintillation counting analysis relative to control
# [3] = molecular target: T1, Sodium-dependent dopamine transporter; test: Enhancing of [125I]RTI-55 binding to recombinant human DAT expressed in HEK293 cell membranes preincubated for 10 mins followed by radioligand addition measured after 90 mins by micro beta scintillation counting analysis; set-up: concentration or dose not given beside the values
# How it was run: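 Membranes of HEK-293 cells stably expressing hDAT, hNET or hSERT. […] Compound preincubated 10 min at room temperature, then [125I]23 (40-80 pM final) or [3H]26 (1-3 nM for DAT and NET, 10-13 nM for SERT) added. Incubated 90 min at room temperature in the dark, then filtered. EC50 or Ki; mean ± SEM.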
# [4] = molecular target: T2, Sodium-dependent noradrenaline transporter (Homo sapiens, UniProt P23975); test: Enhancing of [125I]RTI-55 binding to recombinant human NET expressed in HEK293 cell membranes preincubated for 10 mins followed by radioligand addition measured after 90 mins by micro beta scintillation counting analysis; set-up: concentration or dose not given beside the values
# T2 sequence (P23975 whole entry): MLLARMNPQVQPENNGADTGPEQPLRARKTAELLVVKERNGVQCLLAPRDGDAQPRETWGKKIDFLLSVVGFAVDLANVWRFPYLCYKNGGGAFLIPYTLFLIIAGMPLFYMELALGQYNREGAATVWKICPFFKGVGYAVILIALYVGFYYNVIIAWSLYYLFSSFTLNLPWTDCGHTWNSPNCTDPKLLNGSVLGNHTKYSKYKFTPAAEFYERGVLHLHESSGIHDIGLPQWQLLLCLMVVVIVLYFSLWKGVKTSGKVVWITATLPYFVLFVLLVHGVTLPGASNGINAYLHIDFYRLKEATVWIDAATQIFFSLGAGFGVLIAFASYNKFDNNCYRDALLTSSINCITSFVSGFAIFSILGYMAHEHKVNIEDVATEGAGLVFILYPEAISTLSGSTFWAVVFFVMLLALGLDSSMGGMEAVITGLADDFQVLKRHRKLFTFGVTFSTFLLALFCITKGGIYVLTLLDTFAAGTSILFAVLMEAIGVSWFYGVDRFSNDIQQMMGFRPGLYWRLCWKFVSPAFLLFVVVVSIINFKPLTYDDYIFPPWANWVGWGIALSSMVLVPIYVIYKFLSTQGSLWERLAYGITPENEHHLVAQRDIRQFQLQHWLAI
# [5] = molecular target: T2, Sodium-dependent noradrenaline transporter; test: Inhibition of recombinant human NET expressed in HEK293 […] assessed as reduction in [3H]-norepinephrine uptake incubated for 22 mins by micro beta scintillation counting analysis
# [6] = molecular target: T3, Sodium-dependent serotonin transporter (Homo sapiens, UniProt P31645); test: Enhancing of [125I]RTI-55 binding to recombinant human SERT expressed in HEK293 cell membranes preincubated for 10 mins followed by radioligand addition measured after 90 mins by micro beta scintillation counting analysis
# [7] = molecular target: T3, Sodium-dependent serotonin transporter; test: Enhancing of [3H]mazindol binding to recombinant human SERT expressed in HEK293 cell membranes preincubated for 10 mins followed by radioligand addition measured after 90 mins by micro beta scintillation counting analysis
# Target sequence in this assay (P31645 whole entry): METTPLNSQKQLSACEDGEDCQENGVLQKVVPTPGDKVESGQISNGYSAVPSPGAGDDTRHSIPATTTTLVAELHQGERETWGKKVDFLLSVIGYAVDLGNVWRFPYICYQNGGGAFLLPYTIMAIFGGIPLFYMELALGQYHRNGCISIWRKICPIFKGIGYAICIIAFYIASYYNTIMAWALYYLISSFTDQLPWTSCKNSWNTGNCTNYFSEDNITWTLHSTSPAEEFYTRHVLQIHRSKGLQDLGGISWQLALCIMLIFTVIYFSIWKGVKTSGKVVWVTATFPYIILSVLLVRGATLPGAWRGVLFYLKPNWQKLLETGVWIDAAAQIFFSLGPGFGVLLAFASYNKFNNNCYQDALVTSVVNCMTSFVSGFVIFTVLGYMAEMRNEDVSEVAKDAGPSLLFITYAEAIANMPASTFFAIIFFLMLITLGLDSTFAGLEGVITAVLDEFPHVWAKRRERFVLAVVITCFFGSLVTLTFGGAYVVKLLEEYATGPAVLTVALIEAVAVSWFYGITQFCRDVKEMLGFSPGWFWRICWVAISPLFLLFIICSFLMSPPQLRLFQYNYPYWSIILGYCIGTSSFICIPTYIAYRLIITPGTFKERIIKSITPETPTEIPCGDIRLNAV
# [8] = molecular target: T4, 5-hydroxytryptamine receptor 2C (Homo sapiens, UniProt P28335); test: Displacement of [3H]Mesulergine from human 5-HT2C receptor
# T4 sequence (P28335 whole entry): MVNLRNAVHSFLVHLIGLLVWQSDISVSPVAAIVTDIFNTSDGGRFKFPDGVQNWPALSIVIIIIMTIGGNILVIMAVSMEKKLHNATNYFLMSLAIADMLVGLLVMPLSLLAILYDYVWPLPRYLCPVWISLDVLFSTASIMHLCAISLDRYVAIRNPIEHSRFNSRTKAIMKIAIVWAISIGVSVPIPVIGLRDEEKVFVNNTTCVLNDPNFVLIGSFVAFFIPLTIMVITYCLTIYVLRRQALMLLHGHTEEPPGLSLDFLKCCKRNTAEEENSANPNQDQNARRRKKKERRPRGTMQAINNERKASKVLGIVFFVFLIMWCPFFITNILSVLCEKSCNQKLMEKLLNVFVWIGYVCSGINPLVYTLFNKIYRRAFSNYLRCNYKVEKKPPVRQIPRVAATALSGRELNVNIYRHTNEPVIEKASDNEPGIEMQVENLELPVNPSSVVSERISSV
# [9] = molecular target: T5, Alpha-1A adrenergic receptor (Homo sapiens, UniProt P35348); test: Displacement of [3H]Prazosin from human adrenergic alpha1A receptor
# T5 sequence (P35348 whole entry): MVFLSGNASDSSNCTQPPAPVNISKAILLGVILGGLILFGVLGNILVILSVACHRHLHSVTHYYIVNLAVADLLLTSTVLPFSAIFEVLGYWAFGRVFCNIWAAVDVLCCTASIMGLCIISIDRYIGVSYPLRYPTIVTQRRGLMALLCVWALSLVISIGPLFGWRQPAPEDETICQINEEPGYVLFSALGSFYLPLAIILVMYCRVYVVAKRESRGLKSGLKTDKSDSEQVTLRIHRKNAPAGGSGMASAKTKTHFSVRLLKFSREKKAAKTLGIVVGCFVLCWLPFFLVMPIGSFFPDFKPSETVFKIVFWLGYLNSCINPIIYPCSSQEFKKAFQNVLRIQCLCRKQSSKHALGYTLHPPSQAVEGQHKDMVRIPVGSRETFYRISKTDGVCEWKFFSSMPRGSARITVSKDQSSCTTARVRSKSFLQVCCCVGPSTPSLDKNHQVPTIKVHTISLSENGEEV
# [10] = molecular target: T6, Alpha-1B adrenergic receptor (Homo sapiens, UniProt P35368); test: Displacement of [3H]Prazosin from human adrenergic alpha1B receptor
# T6 sequence (P35368 whole entry): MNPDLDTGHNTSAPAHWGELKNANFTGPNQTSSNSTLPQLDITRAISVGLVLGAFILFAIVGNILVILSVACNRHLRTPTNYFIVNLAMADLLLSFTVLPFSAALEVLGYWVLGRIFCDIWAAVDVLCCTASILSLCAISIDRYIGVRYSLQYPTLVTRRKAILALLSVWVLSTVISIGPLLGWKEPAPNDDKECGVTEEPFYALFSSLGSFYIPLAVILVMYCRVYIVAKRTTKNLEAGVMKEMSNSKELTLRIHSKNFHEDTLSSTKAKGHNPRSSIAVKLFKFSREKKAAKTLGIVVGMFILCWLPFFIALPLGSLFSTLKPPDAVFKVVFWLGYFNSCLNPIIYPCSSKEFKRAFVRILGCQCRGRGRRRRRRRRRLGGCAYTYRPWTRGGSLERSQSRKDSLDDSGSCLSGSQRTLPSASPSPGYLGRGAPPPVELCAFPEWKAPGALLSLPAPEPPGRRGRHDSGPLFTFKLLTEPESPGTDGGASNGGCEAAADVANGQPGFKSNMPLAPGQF
# [11] = molecular target: T7, Alpha-2C adrenergic receptor (Homo sapiens, UniProt P18825); test: Displacement of [3H]Rauwolscine from human adrenergic alpha2C receptor
# T7 sequence (P18825 whole entry): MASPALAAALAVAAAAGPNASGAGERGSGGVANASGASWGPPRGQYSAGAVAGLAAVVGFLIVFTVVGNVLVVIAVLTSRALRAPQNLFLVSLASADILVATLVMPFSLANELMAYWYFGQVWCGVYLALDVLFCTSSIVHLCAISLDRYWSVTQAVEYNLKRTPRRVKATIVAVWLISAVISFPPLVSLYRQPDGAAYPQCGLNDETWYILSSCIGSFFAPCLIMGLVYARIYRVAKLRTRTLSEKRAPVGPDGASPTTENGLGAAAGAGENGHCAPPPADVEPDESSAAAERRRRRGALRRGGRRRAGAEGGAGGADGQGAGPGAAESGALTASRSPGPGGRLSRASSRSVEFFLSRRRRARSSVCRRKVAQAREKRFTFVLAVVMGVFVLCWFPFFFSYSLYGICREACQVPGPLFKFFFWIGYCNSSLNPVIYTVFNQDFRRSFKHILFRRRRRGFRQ
compound,measurement,setting,value
CNc1nc(C#Cc2ccc(Cl)s2)nc2c1ncn2[C@@H]1O[C@H](C(=O)OC)[C@@H](O)[C@H]1O,Activity,[1],220%
same,inhibition,[2],inactive
same,Activity,[3],312%
same,EC50,[3]; read-out: EC50,0.127 µM
same,Activity,[4],227%
same,EC50,[4]; read-out: EC50,1.52 µM
same,IC50,[5],2.69 µM
same,Activity,[6],inactive
same,EC50,[6]; read-out: EC50,> 10 µM
same,EC50,[7],> 10 µM
same,Ki,[8],3.24 µM
same,Ki,[9],> 10 µM
same,Ki,[10],> 10 µM
same,Ki,[11],> 10 µM
